Experimental data: ChEMBL document CHEMBL3526048, “In vitro metabolism of rivoglitazone, a novel peroxisome proliferator-activated receptor γ agonist, in rat, monkey, and human liver microsomes and freshly isolated hepatocytes” (Drug Metab Dispos, 2011)

How the values were obtained:
Type in all cases: ADME
Cytochrome P450 2C9 = Cytochrome P450 2C9 (Homo sapiens, UniProt P11712); assay: Activity of human CYP2C9 expressed in microsomes isolated from baculovirus infected insect cell assessed as enzyme-mediated 2-mercapto-3-(4-((6-methoxy-1-methyl-1H-benzo[d]imidazol-2-yl)methoxy)phenyl)propanoic acid formation at 20 uM after 2 hrs by radio-HPLC/LC-MS/MS analysis in presence of NADPH-generating system
Sequence of Cytochrome P450 2C9 (P11712 whole entry): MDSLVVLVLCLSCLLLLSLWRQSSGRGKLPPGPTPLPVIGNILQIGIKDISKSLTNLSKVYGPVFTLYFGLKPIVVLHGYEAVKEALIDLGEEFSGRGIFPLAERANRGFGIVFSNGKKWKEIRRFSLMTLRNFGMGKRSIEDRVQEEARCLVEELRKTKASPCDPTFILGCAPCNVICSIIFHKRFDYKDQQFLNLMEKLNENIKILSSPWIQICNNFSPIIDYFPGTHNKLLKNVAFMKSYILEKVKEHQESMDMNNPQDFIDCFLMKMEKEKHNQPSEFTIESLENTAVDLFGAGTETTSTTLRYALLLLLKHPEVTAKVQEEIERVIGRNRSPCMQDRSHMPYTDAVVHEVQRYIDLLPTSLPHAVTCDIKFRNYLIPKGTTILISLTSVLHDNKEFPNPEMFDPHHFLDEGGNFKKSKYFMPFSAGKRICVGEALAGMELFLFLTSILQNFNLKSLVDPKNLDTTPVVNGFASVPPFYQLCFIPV
How it was run: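 Baculovirus-insect-cell microsomes expressing the human CYP (1 mg/ml protein) were incubated with [14C]rivoglitazone (20 μM) in 50 mM potassium phosphate (pH 7.4) or 100 mM Tris-HCl (pH 7.5) with an NADPH-generating system (2 mM NADP+, 20 mM glucose 6-phosphate, 2 units/ml G6PDH, 10 mM MgCl2) for 2 h at 37°C. Insect-cell control supersomes served as the control. Reactions were stopped with acetonitrile, and the concentrated supernatants were analysed by radio-HPLC, LC-MS and LC-MS/MS.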

Cytochrome P450 1A2 = molecular target: T1, Cytochrome P450 1A2 (Homo sapiens, UniProt P05177); assay: Activity of human CYP1A2 expressed in microsomes isolated from baculovirus infected insect cell assessed as enzyme-mediated 5-(4-((6-methoxy-1H-benzo[d]imidazol-2-yl)methoxy)benzyl)thiazolidine-2,4-dione formation at 20 uM after 2 hrs by radio-HPLC/LC-MS/MS analysis in presence of NADPH-generating system and NADPH-generating system/SAM
T1 sequence (P05177 whole entry): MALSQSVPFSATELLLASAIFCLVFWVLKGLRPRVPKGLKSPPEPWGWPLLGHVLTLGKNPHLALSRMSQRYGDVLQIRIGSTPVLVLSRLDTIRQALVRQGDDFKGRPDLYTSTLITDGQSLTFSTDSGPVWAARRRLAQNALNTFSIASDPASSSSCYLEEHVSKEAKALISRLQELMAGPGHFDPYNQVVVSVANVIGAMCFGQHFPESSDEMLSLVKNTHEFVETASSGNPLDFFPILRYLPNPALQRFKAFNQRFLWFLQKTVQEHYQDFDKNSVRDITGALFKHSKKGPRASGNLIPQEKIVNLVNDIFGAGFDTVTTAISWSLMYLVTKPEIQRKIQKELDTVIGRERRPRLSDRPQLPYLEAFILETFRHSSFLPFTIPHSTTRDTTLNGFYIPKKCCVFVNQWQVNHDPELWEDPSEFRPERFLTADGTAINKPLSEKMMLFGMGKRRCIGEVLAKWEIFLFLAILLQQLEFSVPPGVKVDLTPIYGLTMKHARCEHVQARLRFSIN
How it was run: (§1)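 Baculovirus/insect-cell microsomes expressing single human CYPs, 1 mg/ml protein, with 50 mM potassium phosphate (pH 7.4) or 100 mM Tris-HCl (pH 7.5). NADPH-generating system: 2 mM NADP⁺, 20 mM glucose 6-phosphate, 2 units/ml G6PDH, 10 mM MgCl₂. [¹⁴C]rivoglitazone at 20 μM, 2 h at 37°C with shaking. Control used insect-cell control supersomes. Stopped with acetonitrile; supernatant concentrated under nitrogen; metabolites analysed by radio-HPLC, LC-MS and LC-MS/MS.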

Liver microsome = assay: Drug metabolism in human liver microsomes assessed as formation of 2-mercapto-3-(4-((6-methoxy-1-methyl-1H-benzo[d]imidazol-2-yl)methoxy)phenyl)propanamide at 20 uM after 2 hrs by radio-HPLC/LC-MS/MS analysis in presence of NADPH-generating system and NADPH-generating system/SAM
[1] = molecular target: T2, UDP-glucuronosyltransferase 1A8 (Homo sapiens, UniProt Q9HAW9); assay: Activity of human UGT1A8 expressed in microsomes isolated from baculovirus infected insect cell assessed as enzyme-mediated 2-mercapto-3-(4-((6-methoxy-1-methyl-1H-benzo[d]imidazol-2-yl)methoxy)phenyl)propanoic acid formation at 20 uM after 4 hrs by radio-HPLC/LC-MS/MS analysis in presence of UDPGA
T2 sequence (Q9HAW9 whole entry): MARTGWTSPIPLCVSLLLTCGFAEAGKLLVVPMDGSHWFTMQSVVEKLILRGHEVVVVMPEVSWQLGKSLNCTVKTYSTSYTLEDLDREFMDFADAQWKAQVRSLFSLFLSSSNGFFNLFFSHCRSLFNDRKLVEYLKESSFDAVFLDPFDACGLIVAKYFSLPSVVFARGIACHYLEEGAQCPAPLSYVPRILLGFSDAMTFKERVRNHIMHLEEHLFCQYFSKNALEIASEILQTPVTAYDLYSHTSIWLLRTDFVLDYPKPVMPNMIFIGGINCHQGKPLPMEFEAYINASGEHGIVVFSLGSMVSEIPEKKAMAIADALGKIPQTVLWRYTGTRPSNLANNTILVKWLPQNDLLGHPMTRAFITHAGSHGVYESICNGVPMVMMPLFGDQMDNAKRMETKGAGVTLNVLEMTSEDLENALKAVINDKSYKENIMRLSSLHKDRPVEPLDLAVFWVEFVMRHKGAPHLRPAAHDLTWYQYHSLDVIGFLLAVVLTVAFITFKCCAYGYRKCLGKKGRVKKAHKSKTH

[2] = molecular target: T3, UDP-glucuronosyltransferase 1A3 (Homo sapiens, UniProt P35503); assay: Activity of human UGT1A3 expressed in microsomes isolated from baculovirus infected insect cell assessed as enzyme-mediated 2-((4-((2,4-dioxothiazolidin-5-yl)methyl)phenoxy)methyl)-1-methyl-1H-benzo[d]imidazol-6-yl hydrogen sulfate formation at 20 uM after 4 hrs by radio-HPLC/LC-MS/MS analysis
T3 sequence (P35503 whole entry): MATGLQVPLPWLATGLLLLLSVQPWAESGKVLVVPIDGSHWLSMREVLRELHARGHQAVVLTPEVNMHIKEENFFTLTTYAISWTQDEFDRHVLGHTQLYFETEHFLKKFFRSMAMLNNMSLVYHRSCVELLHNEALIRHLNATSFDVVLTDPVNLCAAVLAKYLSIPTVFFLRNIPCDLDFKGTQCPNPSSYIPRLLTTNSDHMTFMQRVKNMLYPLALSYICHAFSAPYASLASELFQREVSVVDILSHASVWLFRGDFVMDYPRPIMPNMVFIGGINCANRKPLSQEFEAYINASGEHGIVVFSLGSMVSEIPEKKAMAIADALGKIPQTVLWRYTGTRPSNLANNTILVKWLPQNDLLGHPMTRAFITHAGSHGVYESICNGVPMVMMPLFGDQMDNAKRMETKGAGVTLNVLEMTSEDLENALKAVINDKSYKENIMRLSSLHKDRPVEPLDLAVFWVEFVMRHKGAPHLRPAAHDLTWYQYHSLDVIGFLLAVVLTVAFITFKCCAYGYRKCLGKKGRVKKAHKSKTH
How it was run: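 Alamethicin (50 μg/mg protein, 15 min on ice) pretreated expressed human UGT microsomes (1 mg/ml protein) from baculovirus-infected insect cells. Incubation with [¹⁴C]rivoglitazone (20 μM) in 100 mM Tris-HCl (pH 7.5) with 10 mM MgCl₂, started by 5 mM UDPGA, 4 h at 37°C with shaking. UGT insect-cell control supersomes were run alongside. Acetonitrile stop, concentrated supernatant analysed by radio-HPLC, LC-MS and LC-MS/MS.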

Cytochrome P450 2C19 = Cytochrome P450 2C19 (Homo sapiens, UniProt P33261); assay: Activity of human CYP2C19 expressed in microsomes isolated from baculovirus infected insect cell assessed as enzyme-mediated 2-hydroxy-3-(4-((6-methoxy-1-methyl-1H-benzo[d]imidazol-2-yl)methoxy)phenyl)propanamide formation at 20 uM after 2 hrs by radio-HPLC/LC-MS/MS analysis in presence of NADPH-generating system and NADPH-generating system/SAM; how it was run: as §1
Sequence of Cytochrome P450 2C19 (P33261 whole entry): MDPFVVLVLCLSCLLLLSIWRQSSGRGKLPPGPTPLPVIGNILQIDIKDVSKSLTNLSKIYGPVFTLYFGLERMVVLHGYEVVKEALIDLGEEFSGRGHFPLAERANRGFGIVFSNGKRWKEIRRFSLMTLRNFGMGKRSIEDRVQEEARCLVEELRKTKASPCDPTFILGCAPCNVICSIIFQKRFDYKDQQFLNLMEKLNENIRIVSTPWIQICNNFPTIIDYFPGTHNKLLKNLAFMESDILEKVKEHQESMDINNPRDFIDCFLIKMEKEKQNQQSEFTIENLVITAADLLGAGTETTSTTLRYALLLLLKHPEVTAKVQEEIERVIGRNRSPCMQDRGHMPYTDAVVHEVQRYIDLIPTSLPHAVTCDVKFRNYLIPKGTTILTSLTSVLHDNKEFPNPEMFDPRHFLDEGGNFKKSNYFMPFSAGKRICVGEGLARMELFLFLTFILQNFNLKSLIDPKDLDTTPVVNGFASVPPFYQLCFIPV

[3] = molecular target: T3, UDP-glucuronosyltransferase 1A3; assay: Activity of human UGT1A3 expressed in microsomes isolated from baculovirus infected insect cell assessed as enzyme-mediated 3-(4-((6-methoxy-1-methyl-1H-benzo[d]imidazol-2-yl)methoxy)phenyl)-2-(methylthio)propanamide formation at 20 uM after 4 hrs by radio-HPLC/LC-MS/MS analysis in presence of NADPH-generating system/SAM in presence of UDPGA and UDPGA/SAM

Measured: Drug metabolism

COc1ccc2nc(COc3ccc(C[14CH]4SC(=O)NC4=O)cc3)n(C)c2c1.Cl (racemic)
metabolite_not_detected: [1] | [2] | [3]
metabolite_detected: Cytochrome P450 2C9 | Cytochrome P450 1A2 | Liver microsome | Cytochrome P450 2C19
